Data from ChEMBL document CHEMBL3871269, “Conjugates of podophyllotoxin and norcantharidin as dual inhibitors of topoisomeraseⅡ and protein phosphatase 2A” (Eur J Med Chem, 2016).
Activity calls are given as the source filed them. No cut-off for these calls is given here.

test system: not listed separately; assay: Cytotoxicity against human A549 cells measured after 48 hrs by MTT assay; type: functional, cell-based; settings: A549, 48 h
Method in brief: (§1)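 MTT growth assay; cells seeded at 5×10³/well in RPMI1640 with 10% heat-inactivated FBS, attached 4–6 h, then exposed to five concentrations (0.01–100 μM, compounds dissolved in saline) for 48 h at 37 °C, 5% CO₂. MTT added for 4 h, formazan dissolved in DMSO, absorbance read at 490 nm. IC50 taken from log plot of percent of control versus concentration; means ± SD of triplicate experiments.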

Structure (SMILES)	IC50 [µM]
COc1cc([C@@H]2c3cc4c(cc3[C@@H](NC(=O)CCCN3C(=O)C5C6CCC(O6)C5C3=O)[C@H]3COC(=O)[C@H]23)OCO4)cc(OC)c1O (stereo partly specified)	4.57

test system: not listed separately; assay: Cytotoxicity against human HepG2 cells measured after 48 hrs by MTT assay; type: functional, cell-based; settings: HepG2, 48 h; method in brief: as §1

Structure (SMILES)	IC50 [µM]
COc1cc([C@@H]2c3cc4c(cc3[C@@H](NC(=O)CCCN3C(=O)C5C6CCC(O6)C5C3=O)[C@H]3COC(=O)[C@H]23)OCO4)cc(OC)c1O (stereo partly specified)	< 0.01

test system: not listed separately; assay: Cytotoxicity against human HeLa cells measured after 48 hrs by MTT assay; type: functional, cell-based; settings: not given; method in brief: as §1

Structure (SMILES)	IC50 [µM]
COc1cc([C@@H]2c3cc4c(cc3[C@@H](NC(=O)CCCN3C(=O)C5C6CCC(O6)C5C3=O)[C@H]3COC(=O)[C@H]23)OCO4)cc(OC)c1O (stereo partly specified)	4.33

test system: not listed separately; assay: Cytotoxicity against human HCT8 cells measured after 48 hrs by MTT assay; type: functional, cell-based; settings: HCT-8, 48 h; method in brief: as §1

Structure (SMILES)	IC50 [µM]
COc1cc([C@@H]2c3cc4c(cc3[C@@H](NC(=O)CCCN3C(=O)C5C6CCC(O6)C5C3=O)[C@H]3COC(=O)[C@H]23)OCO4)cc(OC)c1O (stereo partly specified)	3.48

test system: not listed separately; assay: Cytotoxicity against human WI38 cells measured after 48 hrs by MTT assay; type: toxicity, cell-based, WI-38; settings: not given
Method in brief: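 MTT growth inhibition in WI-38 lung fibroblasts. Cells seeded at 5×10³/well in RPMI1640 with 10% heat-inactivated FBS, attached 4–6 h, then exposed 48 h at 37 °C, 5% CO₂ to five concentrations (0.01–100 μM, saline-dissolved). MTT 4 h, DMSO solubilisation, A490. IC50 from log plot of percent control vs concentration; triplicate, mean ± SD.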

Structure (SMILES)	IC50 at 48 h [µM]
COc1cc([C@@H]2c3cc4c(cc3[C@@H](NC(=O)CCCN3C(=O)C5C6CCC(O6)C5C3=O)[C@H]3COC(=O)[C@H]23)OCO4)cc(OC)c1O (stereo partly specified)	> 100

test system: not listed separately; assay: Octanol-water partition coefficient, log P of the compound; type: physicochemical; settings: read-out: logP
Method in brief: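 Partition coefficient P = compound concentration in 1-octanol / compound concentration in water.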

Structure (SMILES)	logP
COc1cc([C@@H]2c3cc4c(cc3[C@@H](NC(=O)CCCN3C(=O)C5C6CCC(O6)C5C3=O)[C@H]3COC(=O)[C@H]23)OCO4)cc(OC)c1O (stereo partly specified)	0.68

test system: not listed separately; assay: Inhibition of human RBC PP2A assessed as reduction in free phosphate ion release using Lys-Arg-pThr-Ile-Arg as substrate preincubated for 10 mins followed by substrate addition measured after 60 mins by malachite green method; settings: not given
Method in brief: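 Purified PP2A (0.6 mU/well) preincubated with inhibitor 10 min at 37 °C. Reaction started with 200 μM Lys-Arg-pThr-Ile-Arg in 50 mM Tris-HCl pH 7.0, 100 μM CaCl₂; 60 min at room temperature. Released phosphate read by malachite green at 650 nm after 10 min; enzyme-plus-buffer blanks. IC50 from dose–response; mean of three independent experiments in duplicate.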

Structure (SMILES)	IC50 [µM]
COc1cc([C@@H]2c3cc4c(cc3[C@@H](NC(=O)CCCN3C(=O)C5C6CCC(O6)C5C3=O)[C@H]3COC(=O)[C@H]23)OCO4)cc(OC)c1O (stereo partly specified)	0.49

test system: HepG2; assay: Inhibition of PP2A in human HepG2 cells assessed as residual activity by measuring phosphopeptide substrate level at 1 uM using RRAT(pT)VA as substrate preincubated for 24 hrs followed by substrate addition measured after 30 mins by molybdate dye based assay relative to control; type: cell-based; settings: not given
Method in brief: (§2)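 HepG2 cells treated 24 h in six-well plates, lysed, endogenous phosphate removed. Lysate incubated 30 min at 37 °C with phosphopeptide RRAT(pT)VA (5 μL of 1 mM). Stopped with molybdate dye mix; A600 after 15 min. Activity from phosphate standard curve, expressed relative to untreated control; mean ± SD.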

Structure (SMILES)	Activity [%]
COc1cc([C@@H]2c3cc4c(cc3[C@@H](NC(=O)CCCN3C(=O)C5C6CCC(O6)C5C3=O)[C@H]3COC(=O)[C@H]23)OCO4)cc(OC)c1O (stereo partly specified)	73

test system: HepG2; assay: Inhibition of PP2A in human HepG2 cells assessed as residual activity by measuring phosphopeptide substrate level at 2 uM using RRAT(pT)VA as substrate preincubated for 24 hrs followed by substrate addition measured after 30 mins by molybdate dye based assay relative to control; type: cell-based; settings: not given; method in brief: as §2

Structure (SMILES)	Activity [%]
COc1cc([C@@H]2c3cc4c(cc3[C@@H](NC(=O)CCCN3C(=O)C5C6CCC(O6)C5C3=O)[C@H]3COC(=O)[C@H]23)OCO4)cc(OC)c1O (stereo partly specified)	32

test system: HepG2; assay: Inhibition of PP2A in human HepG2 cells assessed as residual activity by measuring phosphopeptide substrate level at 5 uM using RRAT(pT)VA as substrate preincubated for 24 hrs followed by substrate addition measured after 30 mins by molybdate dye based assay relative to control; type: cell-based; settings: not given; method in brief: as §2

Structure (SMILES)	Activity [%]
COc1cc([C@@H]2c3cc4c(cc3[C@@H](NC(=O)CCCN3C(=O)C5C6CCC(O6)C5C3=O)[C@H]3COC(=O)[C@H]23)OCO4)cc(OC)c1O (stereo partly specified)	27

test system: HepG2; assay: Inhibition of PP2A in human HepG2 cells assessed as reduction in phosphopeptide substrate level using RRAT(pT)VA as substrate preincubated for 24 hrs followed by substrate addition measured after 30 mins by molybdate dye based assay; type: cell-based; settings: not given; method in brief: as §2

Structure (SMILES)	inhibition
COc1cc([C@@H]2c3cc4c(cc3[C@@H](NC(=O)CCCN3C(=O)C5C6CCC(O6)C5C3=O)[C@H]3COC(=O)[C@H]23)OCO4)cc(OC)c1O (stereo partly specified)	Dose-dependent effect

species: Homo sapiens; assay: Inhibition of human topoisomerase-2 catalytic activity assessed as reduction in pBR322 supercoiled DNA relaxation up to 100 uM measured after 60 mins by ethidium bromide staining agarose gel electrophoresis; settings: not given
Method in brief: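 Relaxation assay with supercoiled pBR322 (250 ng/μL) and topoisomerase II (4 units) in kit buffer, 20 μL, 60 min at 37 °C. Compound at 50 or 100 μM. Stopped with 10% SDS, proteinase K, chloroform/isoamyl alcohol extraction. Run on 1% agarose in TAE pH 8.0, ethidium bromide stained.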

Structure (SMILES)	inhibition
COc1cc([C@@H]2c3cc4c(cc3[C@@H](NC(=O)CCCN3C(=O)C5C6CCC(O6)C5C3=O)[C@H]3COC(=O)[C@H]23)OCO4)cc(OC)c1O (stereo partly specified)	Active

test system: HepG2; assay: Induction of cell cycle arrest in human HepG2 cells assessed as accumulation at G2/M phase measured after 24 hrs by propidium iodide staining based flow cytometry; type: functional; settings: not given
Method in brief: (§3)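 HepG2 cells exposed 24 h to 0, 0.5 or 1 μM. (1–5)×10⁵ cells harvested, PBS-washed, fixed in 70% ice-cold ethanol at least overnight. Stained 15 min in dark with 1% Triton X-100, 0.01% RNase, 0.05% PI. Cell-cycle distribution by flow cytometry.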

Structure (SMILES)	Activity
COc1cc([C@@H]2c3cc4c(cc3[C@@H](NC(=O)CCCN3C(=O)C5C6CCC(O6)C5C3=O)[C@H]3COC(=O)[C@H]23)OCO4)cc(OC)c1O (stereo partly specified)	Dose-dependent effect

test system: HepG2; assay: Induction of cell cycle arrest in human HepG2 cells assessed as accumulation at G2/M phase at 0.5 uM measured after 24 hrs by propidium iodide staining based flow cytometry (reference value: 9.4%); type: functional; settings: not given

Structure (SMILES)	Activity [%]
COc1cc([C@@H]2c3cc4c(cc3[C@@H](NC(=O)CCCN3C(=O)C5C6CCC(O6)C5C3=O)[C@H]3COC(=O)[C@H]23)OCO4)cc(OC)c1O (stereo partly specified)	27.6

test system: HepG2; assay: Induction of cell cycle arrest in human HepG2 cells assessed as accumulation at G2/M phase at 1 uM measured after 24 hrs by propidium iodide staining based flow cytometry (reference value: 9.4%); type: functional; settings: not given

Structure (SMILES)	Activity [%]
COc1cc([C@@H]2c3cc4c(cc3[C@@H](NC(=O)CCCN3C(=O)C5C6CCC(O6)C5C3=O)[C@H]3COC(=O)[C@H]23)OCO4)cc(OC)c1O (stereo partly specified)	58.6

test system: HepG2; assay: Induction of cell cycle arrest in human HepG2 cells assessed as increase in cyclin B1 expression at 0.5 to 1 uM measured after 24 hrs by western blot method; type: functional, cell-based; settings: not given
Method in brief: (§4)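 HepG2 cells grown 24 h in flasks, then treated with 0, 0.5 or 1 μM for 24 h. Lysis in Tris/NP-40/SDS buffer with protease inhibitors; Bradford protein assay. 30 μg protein on 10% or 12% SDS-PAGE, PVDF transfer, milk block 2 h. Cyclin B1 or cdc2 antibodies (1:500–1:1000) overnight at 4 °C, then secondary. β-actin loading control.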

Structure (SMILES)	Activity
COc1cc([C@@H]2c3cc4c(cc3[C@@H](NC(=O)CCCN3C(=O)C5C6CCC(O6)C5C3=O)[C@H]3COC(=O)[C@H]23)OCO4)cc(OC)c1O (stereo partly specified)	Active

test system: HepG2; assay: Induction of cell cycle arrest in human HepG2 cells assessed as decrease in G1 phase at 0.5 to 1 uM measured after 24 hrs by propidium iodide staining based flow cytometry; type: functional; settings: not given; method in brief: as §3

Structure (SMILES)	Activity
COc1cc([C@@H]2c3cc4c(cc3[C@@H](NC(=O)CCCN3C(=O)C5C6CCC(O6)C5C3=O)[C@H]3COC(=O)[C@H]23)OCO4)cc(OC)c1O (stereo partly specified)	Active

test system: HepG2; assay: Induction of cell cycle arrest in human HepG2 cells assessed as decrease in G1 phase by propidium iodide staining based flow cytometry; type: functional; settings: TDE = time-dependent effect; method in brief: as §3

Structure (SMILES)	Activity
COc1cc([C@@H]2c3cc4c(cc3[C@@H](NC(=O)CCCN3C(=O)C5C6CCC(O6)C5C3=O)[C@H]3COC(=O)[C@H]23)OCO4)cc(OC)c1O (stereo partly specified)	Tde

test system: HepG2; assay: Induction of cell cycle arrest in human HepG2 cells assessed as increase in cyclin B1 expression measured after 24 hrs by western blot method; type: functional, cell-based; settings: not given; method in brief: as §4

Structure (SMILES)	Activity
COc1cc([C@@H]2c3cc4c(cc3[C@@H](NC(=O)CCCN3C(=O)C5C6CCC(O6)C5C3=O)[C@H]3COC(=O)[C@H]23)OCO4)cc(OC)c1O (stereo partly specified)	Dose-dependent effect

test system: HepG2; assay: Induction of cell cycle arrest in human HepG2 cells assessed as increase in cyclin cdc-2 expression measured after 24 hrs by western blot method; type: functional, cell-based; settings: not given; method in brief: as §4

Structure (SMILES)	Activity
COc1cc([C@@H]2c3cc4c(cc3[C@@H](NC(=O)CCCN3C(=O)C5C6CCC(O6)C5C3=O)[C@H]3COC(=O)[C@H]23)OCO4)cc(OC)c1O (stereo partly specified)	Dose-dependent effect

species: Bos taurus; assay: Binding affinity to calf thymus DNA at 1 uM at pH 7.2 measured after 5 mins by fluorescence spectroscopic method; settings: not given
Method in brief: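 CT DNA titrated (0–5 μM) into 1 μM compound in pH 7.2 PBS, equilibrated 5 min at 25 °C. Excitation at 318 nm, emission recorded over 280–400 nm. CT DNA samples in PBS at matching concentrations served as blanks.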

Structure (SMILES)	Activity
COc1cc([C@@H]2c3cc4c(cc3[C@@H](NC(=O)CCCN3C(=O)C5C6CCC(O6)C5C3=O)[C@H]3COC(=O)[C@H]23)OCO4)cc(OC)c1O (stereo partly specified)	Active
